Here are results for 13 compounds from publication PMC9078949 (RSC Advances, 2018).

The target of one test is T1, CXCR2 (Homo sapiens, UniProt P25025).
T1 sequence (P25025 1-360): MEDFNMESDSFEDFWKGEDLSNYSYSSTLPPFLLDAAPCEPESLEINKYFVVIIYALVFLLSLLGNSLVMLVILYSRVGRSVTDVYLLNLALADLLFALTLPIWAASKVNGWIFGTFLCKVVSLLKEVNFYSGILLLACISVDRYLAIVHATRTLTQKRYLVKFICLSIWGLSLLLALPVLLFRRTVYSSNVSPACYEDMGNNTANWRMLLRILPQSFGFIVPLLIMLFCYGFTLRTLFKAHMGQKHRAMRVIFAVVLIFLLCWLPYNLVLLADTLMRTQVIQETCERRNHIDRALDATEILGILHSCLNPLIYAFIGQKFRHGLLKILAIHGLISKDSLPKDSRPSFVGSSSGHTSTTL
The test can be described thus: CXCR2 antagonistic activity assay. The class given is cell-based. Summed up:
(§1)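 HEK293 cells stably co-expressing Gα16 with either CXCR1 or CXCR2 were seeded and grown for 24 h. They were loaded with 2 μmol L−1 Fluo-4 AM in HBSS (pH 7.4, with BSA and 250 μmol L−1 sulfinpyrazone) for 45 min at 37 °C, and excess dye was removed. Test compound was added for 10 min at room temperature before IL-8 injection. Calcium signal was read at ex 485/em 525 nm. IC50 came from nonlinear regression of log concentration–response curves; each experiment was run ≥3 times.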

In a further test the target is T2, CXCR1 (Homo sapiens, UniProt P25024).
T2 sequence (P25024 1-350): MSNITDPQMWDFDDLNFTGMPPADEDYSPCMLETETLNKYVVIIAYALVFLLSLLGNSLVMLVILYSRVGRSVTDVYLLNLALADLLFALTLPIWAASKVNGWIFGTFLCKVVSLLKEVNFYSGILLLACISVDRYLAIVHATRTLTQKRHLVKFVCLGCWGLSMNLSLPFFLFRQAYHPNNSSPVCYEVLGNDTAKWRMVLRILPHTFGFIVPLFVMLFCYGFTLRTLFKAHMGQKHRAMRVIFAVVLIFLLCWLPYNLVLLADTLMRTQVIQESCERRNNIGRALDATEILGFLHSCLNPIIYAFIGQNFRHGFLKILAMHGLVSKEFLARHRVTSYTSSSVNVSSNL
Description: CXCR1 antagonistic activity assay. Type of test: cell-based. Summed up:
as §1

As to `CN(C)C(=O)c1cccc(Nc2c(NCC3C[C@H]4C=C[C@@H]3C4)c(=O)c2=O)c1O` (stereo partly drawn) [1e, 3-((2-((((1S,4S)-Bicyclo[2.2.1]hept-5-en-2-yl)methyl)amino)-3,4-dioxocyclobut-1-en-1-yl)amino)-2-hydroxy-N,N-dimethylbenzamide], at CXCR2, the IC50 (commonly the midpoint of a concentration-inhibition curve) came to 2.6 µM and the “Ratio = CXCR1 IC50/CXCR2 IC50 (selectivity for CXCR2 over CXCR1)” value is listed as 11.8. Also, it took 30.8 µM to reach half-maximal inhibition at CXCR1 (IC50).

For `CN(C)C(=O)c1cccc(Nc2c(NC3C[C@H]4CC[C@]3(C)C4(C)C)c(=O)c2=O)c1O` (stereo partly drawn) [1c, 3-((3,4-Dioxo-2-(((1R,4R)-1,7,7-trimethylbicyclo[2.2.1]heptan-2-yl)amino)cyclobut-1-en-1-yl)amino)-2-hydroxy-N,N-dimethylbenzamide], at CXCR2, the 50% inhibitory concentration (IC50) worked out at 5.5 µM and the “Ratio = CXCR1 IC50/CXCR2 IC50 (selectivity for CXCR2 over CXCR1)” value amounted to 6.5. At CXCR1, this compound gave an IC50 of 35.6 µM.

Take `Cl.O=C(c1cccc(Nc2c(NC3C[C@@H]4CC[C@H]3C4)c(=O)c2=O)c1O)N1CCNCC1` (stereo partly drawn) [2h, 3-(((1S,4R)-Bicyclo[2.2.1]heptan-2-yl)amino)-4-((2-hydroxy-3-(piperazine-1-carbonyl)phenyl)amino)cyclobut-3-ene-1,2-dione hydrochloride]: on CXCR2, 0.53 µM corresponded to half-maximal inhibition (IC50) and the “Ratio = CXCR1 IC50/CXCR2 IC50 (selectivity for CXCR2 over CXCR1)” value is more than 188.7. The compound also returned an IC50 on CXCR1 of more than 100 µM.

As to `CN(C)C(=O)c1cccc(Nc2c(NC3C[C@H]4C[C@@H]3C3CCC[C@@H]34)c(=O)c2=O)c1O` (stereo partly drawn) [1d, 2-Hydroxy-N,N-dimethyl-3-((2-(((4R,7R,7aR)-octahydro-1H-4,7-methanoinden-5-yl)amino)-3,4-dioxocyclobut-1-en-1-yl)amino)benzamide], the values for the IC50 against CXCR2 and against CXCR1 were 1 µM and 6.7 µM, respectively. Moreover, the “Ratio = CXCR1 IC50/CXCR2 IC50 (selectivity for CXCR2 over CXCR1)” value at CXCR2 was determined as 6.7.

Turning to `O=C(c1cccc(Nc2c(NC3C[C@@H]4CC[C@H]3C4)c(=O)c2=O)c1O)N1CCCCC1` (stereo partly drawn) [2f, 3-(((1S,4R)-Bicyclo[2.2.1]heptan-2-yl)amino)-4-((2-hydroxy-3-(piperidine-1-carbonyl)phenyl)amino)cyclobut-3-ene-1,2-dione], on CXCR2, the IC50 was found to be 0.59 µM and the “Ratio = CXCR1 IC50/CXCR2 IC50 (selectivity for CXCR2 over CXCR1)” value worked out at 17.5. Also, half-maximal inhibition at CXCR1 (IC50) required 10.3 µM.

As to `N#Cc1ccc(Nc2c(NC3C[C@@H]4CC[C@H]3C4)c(=O)c2=O)c(O)c1` (stereo partly drawn) [2b, 4-((2-(((1S,4R)-Bicyclo[2.2.1]heptan-2-yl)amino)-3,4-dioxocyclobut-1-en-1-yl)amino)-3-hydroxybenzonitrile], the concentration for half-maximal inhibition (IC50) amounted to 0.45 µM against CXCR2 and 42.7 µM against CXCR1. Further, the “Ratio = CXCR1 IC50/CXCR2 IC50 (selectivity for CXCR2 over CXCR1)” value at CXCR2 stood at 94.9.

For the compound `CC(C)S(=O)(=O)c1c(Cl)ccc(Nc2c(NC3C[C@@H]4CC[C@H]3C4)c(=O)c2=O)c1O` (stereo partly drawn) [2c, 3-(((1S,4R)-Bicyclo[2.2.1]heptan-2-yl)amino)-4-((4-chloro-2-hydroxy-3-(isopropylsulfonyl)phenyl)amino)cyclobut-3-ene-1,2-dione], at CXCR2, half-maximal inhibition (IC50) required 0.12 µM and the “Ratio = CXCR1 IC50/CXCR2 IC50 (selectivity for CXCR2 over CXCR1)” value worked out at 103.3. This compound also showed an IC50 against CXCR1 of 12.4 µM.

As for `CN(C)C(=O)c1cccc(Nc2c(NC3C[C@@H]4CC[C@H]3C4)c(=O)c2=O)c1O` (stereo partly drawn) [1a, 3-((2-(((1S,4R)-Bicyclo[2.2.1]heptan-2-yl)amino)-3,4-dioxocyclobut-1-en-1-yl)amino)-2-hydroxy-N,N-dimethylbenzamide], on CXCR2, 0.062 µM corresponded to half-maximal inhibition (IC50) and the “Ratio = CXCR1 IC50/CXCR2 IC50 (selectivity for CXCR2 over CXCR1)” value turned out to be 113. On CXCR1, half-maximal inhibition (IC50) was put at 7 µM.

On to `CC(C)(C)OC(=O)N1CCN(C(=O)c2cccc(Nc3c(NC4C[C@@H]5CC[C@H]4C5)c(=O)c3=O)c2O)CC1` (stereo partly drawn) [2g, Tert-butyl 4-(3-((2-(((1S,4R)-bicyclo[2.2.1]heptan-2-yl)amino)-3,4-dioxocyclobut-1-en-1-yl)amino)-2-hydroxybenzoyl)piperazine-1-carboxylate], for which, at CXCR2, inhibition was half-maximal at 0.42 µM (IC50) and the “Ratio = CXCR1 IC50/CXCR2 IC50 (selectivity for CXCR2 over CXCR1)” value is reported as 13.3. Moreover, the IC50 at CXCR1 turned out to be 5.6 µM.

Turning to `Cc1ccc(Nc2c(NC3C[C@@H]4CC[C@H]3C4)c(=O)c2=O)c(O)c1` (stereo partly drawn) [2a, 3-(((1S,4R)-Bicyclo[2.2.1]heptan-2-yl)amino)-4-((2-hydroxy-4-methylphenyl)amino)cyclobut-3-ene-1,2-dione], on CXCR2, the IC50 is 3.8 µM and the “Ratio = CXCR1 IC50/CXCR2 IC50 (selectivity for CXCR2 over CXCR1)” value turned out to be 22.7. The compound further returned an IC50 against CXCR1 of 86.1 µM.

On to `CN(C)C(=O)c1cccc(Nc2c(NC3C[C@H]4CC[C@@H](C3)N4C(=O)OC(C)(C)C)c(=O)c2=O)c1O` (stereo partly drawn) [1b, Tert-butyl (1R,5S)-3-((2-((3-(dimethylcarbamoyl)-2-hydroxyphenyl)amino)-3,4-dioxocyclobut-1-en-1-yl)amino)-8-azabicyclo[3.2.1]octane-8-carboxylate], for which the IC50 against CXCR2 and against CXCR1 was more than 100 µM each time.

As for `CN(C)C(=O)c1cccc(Nc2c(NCC3C[C@H]4CC[C@@H]3C4)c(=O)c2=O)c1O` (stereo partly drawn) [1f, 3-((2-((((1R,4S)-Bicyclo[2.2.1]heptan-2-yl)methyl)amino)-3,4-dioxocyclobut-1-en-1-yl)amino)-2-hydroxy-N,N-dimethylbenzamide], at CXCR2, the IC50 is 23.6 µM and the “Ratio = CXCR1 IC50/CXCR2 IC50 (selectivity for CXCR2 over CXCR1)” value amounted to 2.1. This compound showed an IC50 on CXCR1 of 48.8 µM.

For the compound `CC(C)[S+]([O-])c1c(Cl)ccc(Nc2c(NC3C[C@@H]4CC[C@H]3C4)c(=O)c2=O)c1O` (stereo partly drawn) [2d, 3-(((1S,4R)-Bicyclo[2.2.1]heptan-2-yl)amino)-4-((4-chloro-2-hydroxy-3-(isopropylsulfinyl)phenyl)amino)cyclobut-3-ene-1,2-dione], on CXCR2, the IC50 was 0.092 µM and the “Ratio = CXCR1 IC50/CXCR2 IC50 (selectivity for CXCR2 over CXCR1)” value was found to be 70.7. The IC50 against CXCR1 stood at 6.5 µM.
